Assay results: ChEMBL document CHEMBL3098049, “Concise synthesis and biological evaluation of 2-Aroyl-5-amino benzo[b]thiophene derivatives as a novel class of potent antimitotic agents” (J Med Chem, 2013)
The source made the active and inactive calls. The calls are words filed in the database; no cut-off is given here.

What was measured:
[1] = molecular target: T1, M-phase inducer phosphatase 3 (Homo sapiens) (UniProt P30307); test: Increase of cdc25c phosphorylation at Ser216 in human HeLa cells at 10 to 100 nM after 24 hrs by Western blot analysis; assay type: cell-based
T1 sequence (whole entry): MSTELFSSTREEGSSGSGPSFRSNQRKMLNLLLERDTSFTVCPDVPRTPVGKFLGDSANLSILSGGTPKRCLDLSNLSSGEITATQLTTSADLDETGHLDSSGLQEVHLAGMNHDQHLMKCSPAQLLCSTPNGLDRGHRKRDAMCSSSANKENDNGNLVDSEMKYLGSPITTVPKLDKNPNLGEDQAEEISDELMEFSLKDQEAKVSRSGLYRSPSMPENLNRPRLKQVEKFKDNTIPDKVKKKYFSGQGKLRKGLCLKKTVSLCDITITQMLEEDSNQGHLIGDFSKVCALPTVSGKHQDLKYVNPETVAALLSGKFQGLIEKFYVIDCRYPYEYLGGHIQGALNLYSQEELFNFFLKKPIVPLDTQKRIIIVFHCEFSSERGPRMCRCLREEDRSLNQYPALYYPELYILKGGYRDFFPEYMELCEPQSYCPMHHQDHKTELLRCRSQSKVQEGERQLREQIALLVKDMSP
Method in brief: (§1)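 HeLa cultures treated 24 or 48 h, washed in cold PBS, lysed 30 min at 0 °C, clarified at 15000g. 20 μg protein run on 7.5−15% gradient SDS-PAGE and blotted to PVDF. Primary antibodies 2 h at room temperature, peroxidase secondary 60 min, ECL detection. Membranes stripped and reprobed for β-actin as loading control.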

HeLa [2] = test: Effect on cyclin B protein expression in human HeLa cells at 10 to 100 nM after 24 to 48 hrs by Western blot analysis; assay type: functional, cell-based; method in brief: as §1
Jurkat [3] = test: Cell cycle arrest in human Jurkat cells assessed as accumulation at G2/M phase at 15 to 30 nM after 24 hrs by propidium iodide staining-based flow cytometric analysis relative to control; assay type: functional
Method in brief: (§2)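 Jurkat cells treated for 24 h, fixed, PI-labelled and analysed by flow cytometry for cell-cycle phase distribution. Mean of three independent experiments.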

Jurkat [4] = test: Cell cycle arrest in human Jurkat cells assessed as accumulation at G2/M phase after 24 hrs by propidium iodide staining-based flow cytometric analysis; assay type: functional; method in brief: as §2
HeLa [5] = test: Cell cycle arrest in human HeLa cells assessed as accumulation at G2/M phase after 24 hrs by propidium iodide staining-based flow cytometric analysis; assay type: functional
Method in brief: (§3)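 HeLa cells (5 × 10⁵) treated for 24 h. Harvested, fixed in 70% ethanol chilled to 0 °C, then suspended in RNase with 0.1% Triton X-100. DNA stained with PI, analysed by flow cytometry as DNA-content histograms. Mean of three independent experiments.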

Tubulin (Homo sapiens) = Tubulin (Homo sapiens) (UniProt P68371+Q9H4B7+P0DPH7+P68366+Q13509+Q71U36+P04350+Q3ZCM7+P07437+P68363+Q9BQE3+Q6PEY2+Q13885+Q9BVA1+Q9BUF5); test: Displacement of [3H]-colchicine from tubulin (unknown origin) at 1 uM after 10 mins relative to control; assay type: protein-complex assay
PBL = test: Cytotoxicity against PHA-stimulated human PBL assessed as growth inhibition after 72 hrs by MTT assay; assay type: cell-based
Method in brief: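 Human PBL from healthy donors were isolated on a density gradient, washed, and held overnight in RPMI-1640 with 10% FBS. For proliferating cultures, nonadherent cells were resuspended at 5 × 10⁵ cells/mL with 2.5 μg/mL PHA; resting PBL received no PHA. Cells were exposed to varying compound concentrations, and viability was read by MTT after 72 h. IC50 is the concentration reducing growth by 50%, as the mean of three independent experiments.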

[6] = Cytotoxicity against human Molt4/C8 cells assessed as growth inhibition after 48 hrs by coulter counting analysis; assay type: functional, cell-based; details: MOLT-4, 48 h
Method in brief: (§4)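 Cells suspended at (3−5) × 10⁵ cells/mL and mixed 1:1 with compound dilutions. Incubated 48 h at 37 °C, counted with a Coulter counter. IC₅₀ = concentration inhibiting proliferation by 50%. Mean of at least three independent experiments.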

L1210 = test: Cytotoxicity against mouse L1210 cells assessed as growth inhibition after 48 hrs by coulter counting analysis; assay type: functional, cell-based; details: L1210, 48 h; method in brief: as §4
Jurkat [7] = test: Cell cycle arrest in human Jurkat cells assessed as accumulation at G2/M phase at 10 nM after 24 hrs by propidium iodide staining-based flow cytometric analysis; assay type: functional; method in brief: as §2
HeLa [8] = test: Cell cycle arrest in human HeLa cells assessed as accumulation at G2/M phase at 10 nM after 24 hrs by propidium iodide staining-based flow cytometric analysis; assay type: functional; method in brief: as §3
[9] = Selectivity ratio of IC50 for HUVEC to IC50 for human HeLa cells; assay type: ADME, cell-based; details: HUVEC and HeLa cells, read-out: Ratio IC50
Mus musculus = test: Toxicity in Balb/c-nu mouse xenografted with human MNNG-HOS cells assessed as change in body weight at 50 mg/kg, ip administered once every 3 days for 9 days measured after day 18; assay type: organism-based; parameters: dose 50 mg/kg, route intraperitoneal; details: in vivo
Method in brief: (§5)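 MNNG/HOS osteosarcoma cells grown to exponential phase, suspended in FBS-free MEM (10⁷ cells/mL), 0.1 mL injected into back hypodermis of nude mice. At ~100 mm³, 12 mice randomised to three groups (vehicle, CA-4P in isotonic saline, test in 5% DMSO/olive oil). 50 mg/kg ip at 0.01 mL/g on days 0, 3, 6, 9. Tumour volume and body weight tracked; tumours excised and weighed day 18; […].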

MNNG-HOS [10] = test: Antitumor activity against human MNNG-HOS cells xenografted in Balb/c-nu mouse assessed as tumor growth inhibition at 50 mg/kg, ip measured after 3 days; assay type: functional, organism-based; parameters: dose 50 mg/kg; details: HOS-TE85
MNNG-HOS [11] = test: Antitumor activity against human MNNG-HOS cells xenografted in Balb/c-nu mouse assessed as reduction in tumor weight at 50 mg/kg, ip administered once every 3 days for 9 days measured after day 18; assay type: functional, organism-based; parameters: dose 50 mg/kg; details: HOS-TE85; method in brief: as §5
HeLa [12] = test: Downregulation of Bcl-2 protein expression in human HeLa cells at 10 to 100 nM after 24 to 48 hrs by Western blot analysis; assay type: functional, cell-based; method in brief: as §1
HeLa [13] = test: Induction of apoptosis in human HeLa cells assessed as caspase-3 cleavage at 10 to 100 nM after 24 to 48 hrs by Western blot analysis; assay type: functional, cell-based; method in brief: as §1
HeLa [14] = test: Induction of mitochondrial membrane depolarization in human HeLa cells at 15 to 250 nM by JC-1 staining-based fluorescence assay; assay type: functional, cell-based; details: TDE = time-dependent effect
Method in brief: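 HeLa cells treated 24 or 48 h, then stained with JC-1. Cells with depolarised mitochondria quantified by flow cytometry. Mean of three independent experiments.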

HeLa [15] = test: Induction of apoptosis in human HeLa cells at 15 nM after 24 to 48 hrs by annexin-V-FITC/propidium iodide staining-based flow cytometric analysis; assay type: functional, cell-based
Method in brief: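 HeLa cells treated 24 or 48 h, stained with annexin-V-FITC and PI, analysed by flow cytometry. Excitation 488 nm; emission 525 nm for FITC, 585 nm for PI. Gating separates live, early apoptotic, late apoptotic and necrotic cells. Mean of three independent experiments.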

HeLa [16] = test: Induction of DNA damage in human HeLa cells assessed as upregulation of gamma-H2A.X protein expression at 100 nM after 24 hrs by Western blot analysis; assay type: functional, cell-based; method in brief: as §1

## COc1cc(C(=O)c2cc3cc(N)cc(OC)c3s2)cc(OC)c1OC
[1]
  Activity: Active
HeLa [2]
  Activity: inactive
Jurkat [3]
  Activity: 40%
Jurkat [4]
  Activity: Dose-dependent effect
HeLa [5]
  Activity: Dose-dependent effect
Tubulin (Homo sapiens)
  inhibition: 89%
PBL
  IC50: 20600 nM
[6]
  IC50: 2.6 nM
L1210
  IC50: 5 nM
Jurkat [7]
  Activity: Active
HeLa [8]
  Activity: Active
[9]
  selectivity ratio: 460
Mus musculus
  Activity: Non-toxic
MNNG-HOS [10]
  TGI: Active
MNNG-HOS [11]
  Activity: Active
HeLa [12]
  Activity: Active
HeLa [13]
  Activity: Active
HeLa [14]
  Activity: tde
HeLa [15]
  Activity: Active
HeLa [16]
  Activity: Active
